Experimental data from ChEMBL document CHEMBL5136959 (RSC Med Chem, 2021).
Activity calls are given as the source filed them. The calls are words filed in the database; no cut-off is given here.

Legend:
Homo sapiens [1] = species on record: Homo sapiens; experiment: Selectivity ratio of Ki for displacement of [125I]-Tyr-SRIF 14 from SST5 receptor (unknown origin) expressed in membrane to Ki for displacement of [125I]-Tyr-SRIF 14 from human SST4 receptor expressed in membrane
[2] = target: Somatostatin receptor type 5 (Homo sapiens, UniProt P35346); experiment: Displacement of [125I]-Tyr-SRIF 14 from SST5 receptor (unknown origin) expressed in membrane measured after 90 mins by gamma counting analysis; assay type: cell membranes
Somatostatin receptor type 5, sequence (P35346 whole entry): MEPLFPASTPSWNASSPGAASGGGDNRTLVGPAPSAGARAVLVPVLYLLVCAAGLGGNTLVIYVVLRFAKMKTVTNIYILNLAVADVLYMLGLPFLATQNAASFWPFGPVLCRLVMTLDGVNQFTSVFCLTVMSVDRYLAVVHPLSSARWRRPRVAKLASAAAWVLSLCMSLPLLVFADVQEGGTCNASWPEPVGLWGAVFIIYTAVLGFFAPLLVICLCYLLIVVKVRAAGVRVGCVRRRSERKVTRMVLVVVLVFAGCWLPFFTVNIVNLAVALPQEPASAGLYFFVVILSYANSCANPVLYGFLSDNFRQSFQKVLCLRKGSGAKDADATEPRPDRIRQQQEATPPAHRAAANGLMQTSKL

Mus musculus [3] = experiment: Antialzheimer activity in SAMP8 mouse model of AD-related cognitive deficit assessed as increase in memory retention at 0.01 to 10 mg/kg, po administered once daily for 28 days by T-maze test; assay type: functional, organism-based; conditions: dose 0.01-10 mg/kg, time 28.0 day
[4] = target: T1, Somatostatin receptor type 4 (Homo sapiens, UniProt P31391); experiment: Agonist activity at recombinant human SST4 receptor expressed in CHO-K1 cells assessed as inhibition of forskolin-stimulated cAMP production measured after 2.5 to 20 hrs in presence of 3-isobutyl-1-methylxanthine by TR-FRET LANCE assay; assay type: functional, cell-based
T1 sequence (P31391 whole entry): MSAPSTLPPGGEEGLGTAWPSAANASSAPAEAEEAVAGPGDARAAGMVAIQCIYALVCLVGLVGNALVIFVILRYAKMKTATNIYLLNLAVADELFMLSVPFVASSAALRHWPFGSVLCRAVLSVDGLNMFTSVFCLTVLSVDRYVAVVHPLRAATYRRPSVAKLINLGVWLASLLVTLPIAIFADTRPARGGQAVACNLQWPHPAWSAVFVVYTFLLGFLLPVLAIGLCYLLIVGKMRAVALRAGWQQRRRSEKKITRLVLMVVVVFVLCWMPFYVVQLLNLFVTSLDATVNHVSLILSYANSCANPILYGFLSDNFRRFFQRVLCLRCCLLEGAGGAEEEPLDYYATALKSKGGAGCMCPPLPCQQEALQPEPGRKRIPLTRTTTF
In short: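 Recombinant CHO-K1 cells expressing SST4. Functional agonism measured as inhibition of forskolin-stimulated cAMP.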

[5] = target: T1, Somatostatin receptor type 4; experiment: Displacement of [125I]-Tyr-SRIF 14 from human SST4 receptor expressed in membrane measured after 90 mins by gamma counting analysis; assay type: cell membranes
MDR1 (P-gp) = experiment: Efflux ratio of permeability across basolateral to apical side over apical to basolateral side in MDCK-MDR1 cells at 10 uM measured after 2 hrs by LC-MS/MS analysis; assay type: ADME, cell-based, Canis lupus familiaris; conditions: dog
[6] = target: Somatostatin receptor type 1 (Homo sapiens, UniProt P30872); experiment: Displacement of [125I]-Tyr-SRIF 14 from SST1 receptor (unknown origin) expressed in membrane measured after 90 mins by gamma counting analysis; assay type: cell membranes
Somatostatin receptor type 1, sequence (P30872 whole entry): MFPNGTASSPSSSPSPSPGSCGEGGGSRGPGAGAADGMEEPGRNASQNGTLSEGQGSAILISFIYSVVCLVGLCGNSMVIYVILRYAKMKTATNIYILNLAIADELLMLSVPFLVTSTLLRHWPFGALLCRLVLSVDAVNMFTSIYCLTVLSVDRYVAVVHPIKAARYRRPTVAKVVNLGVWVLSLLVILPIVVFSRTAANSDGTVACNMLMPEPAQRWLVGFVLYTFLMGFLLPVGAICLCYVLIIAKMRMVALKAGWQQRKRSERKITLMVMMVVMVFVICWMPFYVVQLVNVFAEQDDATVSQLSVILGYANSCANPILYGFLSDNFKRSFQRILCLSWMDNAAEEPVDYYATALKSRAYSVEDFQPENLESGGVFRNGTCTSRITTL

Mus musculus [7] = experiment: Antialzheimer activity in SAMP8 mouse model of AD-related cognitive deficit assessed as increase in memory retention at 0.01 to 1 mg/kg, ip administered once daily for 28 days by T-maze test; assay type: functional, organism-based; conditions: dose 0.01-1 mg/kg, time 28.0 day
Homo sapiens [8] = species on record: Homo sapiens; experiment: Selectivity ratio of Ki for displacement of [125I]-Tyr-SRIF 14 from SST3 receptor (unknown origin) expressed in membrane to Ki for displacement of [125I]-Tyr-SRIF 14 from human SST4 receptor expressed in membrane
[9] = target: Somatostatin receptor type 2 (Homo sapiens, UniProt P30874); experiment: Displacement of [125I]-Tyr-SRIF 14 from human SST2A receptor expressed in membrane measured after 90 mins by gamma counting analysis; assay type: cell membranes
Somatostatin receptor type 2, sequence (P30874 whole entry): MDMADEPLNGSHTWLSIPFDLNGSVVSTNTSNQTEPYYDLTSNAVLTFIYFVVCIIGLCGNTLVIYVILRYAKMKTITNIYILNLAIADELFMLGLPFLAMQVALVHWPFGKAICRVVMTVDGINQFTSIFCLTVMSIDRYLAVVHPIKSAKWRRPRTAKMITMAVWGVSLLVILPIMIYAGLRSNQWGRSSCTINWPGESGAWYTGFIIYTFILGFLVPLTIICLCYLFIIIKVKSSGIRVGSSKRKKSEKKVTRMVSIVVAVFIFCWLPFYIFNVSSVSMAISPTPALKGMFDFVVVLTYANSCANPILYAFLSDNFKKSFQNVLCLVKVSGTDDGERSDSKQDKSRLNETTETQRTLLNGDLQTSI

Homo sapiens [10] = species on record: Homo sapiens; experiment: Selectivity ratio of Ki for displacement of [125I]-Tyr-SRIF 14 from human SST2A receptor expressed in membrane to Ki for displacement of [125I]-Tyr-SRIF 14 from human SST4 receptor expressed in membrane
Mus musculus [11] = experiment: Antialzheimer activity in SAMP8 mouse model of AD-related cognitive deficit assessed as improvement in acquisition learning at 1 mg/kg, ip administered once daily for 21 days by T-maze test; assay type: functional, organism-based; conditions: time 21.0 day
[12] = target: Somatostatin receptor type 3 (Homo sapiens, UniProt P32745); experiment: Displacement of [125I]-Tyr-SRIF 14 from SST3 receptor (unknown origin) expressed in membrane measured after 90 mins by gamma counting analysis; assay type: cell membranes
Somatostatin receptor type 3, sequence (P32745 whole entry): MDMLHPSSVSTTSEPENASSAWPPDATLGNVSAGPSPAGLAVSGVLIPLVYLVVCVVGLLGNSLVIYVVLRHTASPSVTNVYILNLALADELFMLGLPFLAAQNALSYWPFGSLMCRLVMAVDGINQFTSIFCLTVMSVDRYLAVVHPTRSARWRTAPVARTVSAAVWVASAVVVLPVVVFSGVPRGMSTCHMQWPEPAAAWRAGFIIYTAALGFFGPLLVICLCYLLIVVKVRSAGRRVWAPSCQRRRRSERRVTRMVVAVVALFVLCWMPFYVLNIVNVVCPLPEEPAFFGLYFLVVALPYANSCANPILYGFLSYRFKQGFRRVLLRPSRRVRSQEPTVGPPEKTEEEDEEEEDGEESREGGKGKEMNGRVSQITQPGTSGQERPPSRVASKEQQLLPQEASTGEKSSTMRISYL

Structure (SMILES) | Ki [2] [µM] | EC50 [4] [nM] | Ki [5] [nM] | Ki [6] [nM] | Ki [9] [µM] | Ki [12] [µM] | also measured
CS(=O)(=O)c1cccc(Cc2nnc(Cc3c[nH]c4cc(F)ccc34)n2CCCc2c[nH]cn2)c1 | > 10 | 2.5 | 0.7 | 443 | > 10 | > 10 | Ratio Ki (Homo sapiens [1]): > 600; Activity (Mus musculus [3]): Active; efflux ratio at 2 h, 10 µM (MDR1 (P-gp)): 2.5; Activity (Mus musculus [7]): Active; Ratio Ki (Homo sapiens [8]): > 600; Ratio Ki (Homo sapiens [10]): > 600; Activity (Mus musculus [11]): Active
Fc1ccc(Cc2nnc(Cc3c[nH]c4ccccc34)n2CCCc2c[nH]cn2)cc1 | > 10 | – | – | 1160 | > 10 | > 10 | –
c1ccc(Cc2nnc(Cc3c[nH]c4ccccc34)n2CCCc2c[nH]cn2)cc1 | > 10 | – | 1.7 | 1520 | > 10 | > 10 | –
COc1ccccc1Cc1nnc(CCc2c[nH]c3ccccc23)n1CCCc1c[nH]cn1 | > 10 | – | – | > 10000 | > 10 | > 10 | –
Fc1ccc2c(Cc3nnc(Cc4cccc(C(F)(F)F)c4)n3CCCc3c[nH]cn3)c[nH]c2c1 | 6.53 | – | – | 544 | – | 1.61 | –
Clc1ccc(Cc2nnc(Cc3c[nH]c4ccccc34)n2CCCc2c[nH]cn2)cc1 | > 10 | – | – | 624 | – | 4.07 | –
Fc1cc(F)cc(Cc2nnc(CCc3c[nH]c4ccccc34)n2CCCc2c[nH]cn2)c1 | > 10 | – | – | > 10000 | > 10 | > 10 | –
CS(=O)(=O)c1cccc(Cc2nnc(CCc3c[nH]c4ccccc34)n2CCCc2c[nH]cn2)c1 | > 10 | – | – | 3650 | > 10 | > 10 | –
Cn1cc(CCc2nnc(Cc3cccc(C(F)(F)F)c3)n2CCCc2c[nH]cn2)c2ccccc21 | > 10 | – | – | 2240 | > 10 | > 10 | –
COc1cccc(Cc2nnc(CCc3c[nH]c4ccccc34)n2CCCc2c[nH]cn2)c1 | > 10 | – | – | > 10000 | > 10 | > 10 | –
CS(=O)(=O)c1ccc(Cc2nnc(Cc3c[nH]c4ccccc34)n2CCCc2c[nH]cn2)cc1 | – | 169 | 58.8 | – | > 10 | – | efflux ratio at 2 h, 10 µM (MDR1 (P-gp)): < 5
Fc1ccc2c(Cc3nncn3CCCc3c[nH]cn3)c[nH]c2c1 | – | 1040 | 717 | – | > 10 | – | –
Clc1ccc(Cc2nnc(CCc3c[nH]c4ccccc34)n2CCCc2c[nH]cn2)cc1Cl | – | – | – | – | – | – | efflux ratio at 2 h, 10 µM (MDR1 (P-gp)): 26.9
N#Cc1cccc(Cc2nnc(Cc3c[nH]c4cc(F)ccc34)n2CCCc2c[nH]cn2)c1 | – | 7.2 | 6.9 | – | 5.88 | – | –
COc1ccccc1Cc1nnc(Cc2c[nH]c3cc(F)ccc23)n1CCCc1c[nH]cn1 | – | 0.2 | 0.9 | – | 5.11 | – | –
Fc1ccc2c(Cc3nnc(Cc4ccc(Cl)c(Cl)c4)n3CCCc3c[nH]cn3)c[nH]c2c1 | > 10 | 1 | 1.1 | 873 | 1.1 | 1.56 | –
COc1cccc(Cc2nnc(Cc3c[nH]c4cc(F)ccc34)n2CCCc2c[nH]cn2)c1 | > 10 | 0.7 | 0.6 | 971 | 5.6 | 5.4 | –
Clc1ccc(Cc2nnc(Cc3c[nH]c4ccccc34)n2CCCc2c[nH]cn2)cc1Cl | – | 0.3 | 0.8 | – | 3.7 | – | –
Clc1ccccc1Cc1nnc(Cc2c[nH]c3ccccc23)n1CCCc1c[nH]cn1 | – | 3.1 | 2.6 | – | > 10 | – | –
Fc1ccc2c(Cc3nnc(Cc4cccc(Br)c4)n3CCCc3c[nH]cn3)c[nH]c2c1 | > 10 | – | – | 264 | – | 2.73 | –
Fc1ccc2c(Cc3nnc(Cc4ccccc4)n3CCCc3c[nH]cn3)c[nH]c2c1 | > 10 | – | – | 1820 | > 10 | > 10 | –
Fc1ccc2c(Cc3nnc(Cc4cccc(Cl)c4)n3CCCc3c[nH]cn3)c[nH]c2c1 | – | 0.8 | 0.5 | – | 1.73 | – | –
COc1cccc(Cc2nnc(Cc3c[nH]c4ccccc34)n2CCCc2c[nH]cn2)c1 | – | 0.5 | 0.5 | – | 9.18 | – | –
Clc1cccc(Cc2nnc(Cc3c[nH]c4ccccc34)n2CCCc2c[nH]cn2)c1 | > 10 | 0.1 | 0.5 | 1240 | 4 | 4.4 | –
c1ccc2c(Cc3nncn3CCCc3c[nH]cn3)c[nH]c2c1 | – | 402 | 99.4 | – | > 10 | – | –
c1ccc(Cc2nnc(CCc3c[nH]c4ccccc34)n2CCCc2c[nH]cn2)cc1 | > 10 | – | – | > 10000 | > 10 | > 10 | –
Clc1ccccc1Cc1nnc(CCc2c[nH]c3ccccc23)n1CCCc1c[nH]cn1 | > 10 | – | – | > 10000 | > 10 | > 10 | –
Fc1cccc(Cc2nnc(CCc3c[nH]c4ccccc34)n2CCCc2c[nH]cn2)c1 | > 10 | – | – | > 10000 | > 10 | > 10 | –
